Experimental data: ChEMBL document CHEMBL1275591, “Cellular pharmacodynamics of the novel biaryloxazolidinone radezolid: studies with infected phagocytic and nonphagocytic cells, using Staphylococcus aureus, Staphylococcus epidermidis, Listeria monocytogenes, and Legionella pneumophila” (Antimicrob Agents Chemother, 2010)
In brackets after ≈: the same amount, converted by molar mass.

Tests used:
Staphylococcus aureus [1] = assay: Antimicrobial activity against Linezolid resistant hospital acquired methicillin-resistant Staphylococcus aureus SA238L after 24 hrs; assay type: functional
Staphylococcus aureus [2] = assay: Antimicrobial activity against methicillin-resistant, vancomycin intermediate Staphylococcus aureus NRS18 after 24 hrs; assay type: functional; conditions: NRS18, 24 h
HUVEC [3] = assay: Ratio of drug level for cellular to extracellular region of Staphylococcus aureus infected HUVEC cells at 4 mg/liter after 24 hrs; assay type: ADME, cell-based; conditions: human
Method in brief: (§1)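 Cells were exposed to [14C]radezolid for 2 or 24 h. Cell-associated drug in lysates was measured by liquid scintillation counting (detection limit 0.003 mg/liter; linear 0.01–0.78 mg/liter). Content was normalised to cell protein (Lowry). It was converted to apparent cellular concentration at 5 μl per mg protein and expressed relative to the extracellular concentration.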

Staphylococcus aureus [4] = assay: Antimicrobial activity against hospital acquired methicillin-resistant, vancomycin resistant Staphylococcus aureus VRS1 after 24 hrs; assay type: functional; conditions: VRS1, 24 h
Staphylococcus aureus [5] = assay: Bacteriostatic activity against linezolid-susceptible Staphylococcus aureus SA238 after 24 hrs; assay type: functional
Method in brief: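 Extracellular concentration-response in Mueller-Hinton broth over 24 h. Change in CFU was fitted to a sigmoidal function, and the apparent static concentration (Cs) was derived from the fit.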

Staphylococcus aureus [6] = assay: Antimicrobial activity against linezolid-susceptible Staphylococcus aureus SA238 infected in Calu-3 cells assessed as log reduction in bacterial count after 24 hrs; assay type: functional
Method in brief: (§2)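 S. aureus was internalized by adherent nonphagocytic cells: Calu-3, HUVEC, keratinocytes on collagen-coated wells, osteoblasts, or rat embryo fibroblasts. Inoculum was 5 × 10^7 to 1 × 10^8 bacteria/ml with 2 h phagocytosis (HUVEC: 2 × 10^6/ml, 1 h). Cells were then exposed to graded drug concentrations for 24 h. CFU change versus the original inoculum was fitted sigmoidally for Emax and Cs.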

Staphylococcus aureus [7] = assay: Antimicrobial activity against linezolid-susceptible Staphylococcus aureus NRS18 infected in THP1 cells assessed as log reduction in bacterial count after 24 hrs; assay type: functional, THP-1
Method in brief: (§3)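 Bacteria were phagocytosed by human THP-1 macrophage-like cells, then exposed to a range of drug concentrations for a fixed time: 24 h for S. aureus, S. epidermidis and L. monocytogenes, 48 h for L. pneumophila. Change in CFU versus the initial inoculum was fitted with a sigmoidal curve to give Emin, Emax (relative maximal efficacy), EC50 and static concentration (Cs).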

Staphylococcus aureus [8] = assay: Antimicrobial activity against hospital acquired methicillin-resistant Staphylococcus aureus SA238 after 24 hrs; assay type: functional; conditions: SA238, 24 h
Staphylococcus aureus [9] = assay: Bacteriostatic activity against linezolid-susceptible Staphylococcus aureus SA238 infected in THP1 cells at pH 7.4 after 24 hrs; assay type: functional, THP-1
[10] = system: Staphylococcus epidermidis; assay: Antimicrobial activity against Staphylococcus epidermidis infected in THP1 cells after 24 hrs; assay type: functional, organism-based; conditions: THP-1, 24 h; method in brief: as §3
Staphylococcus aureus [11] = assay: Bacteriostatic activity against linezolid-resistant Staphylococcus aureus SA238L infected in HUVEC cells after 24 hrs; assay type: functional
Method in brief: (§4)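 HUVEC were grown in endothelial growth medium on gelatin-treated flasks. They were infected with 2 × 10^6 bacteria/ml for 1 h phagocytosis, then exposed 24 h to graded antibiotic concentrations. CFU change from the initial inoculum was fitted to a sigmoidal curve to obtain the static concentration (Cs).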

Staphylococcus aureus [12] = assay: Antimicrobial activity against linezolid-resistant Staphylococcus aureus SA040L infected in THP1 cells after 24 hrs; assay type: functional, organism-based; conditions: THP-1, 24 h; method in brief: as §3
Staphylococcus aureus [13] = assay: Antimicrobial activity against methicillin-resistant, vancomycin intermediate Staphylococcus aureus NRS52 after 24 hrs; assay type: functional; conditions: NRS52, 24 h
Staphylococcus aureus [14] = assay: Antimicrobial activity against linezolid-resistant Staphylococcus aureus SA238L infected in HUVEC cells assessed as log reduction in bacterial count after 24 hrs; assay type: functional; method in brief: as §2
Staphylococcus aureus [15] = assay: Bacteriostatic activity against linezolid-susceptible Staphylococcus aureus SA238 infected in human epidermal keratinocytes cells after 24 hrs; assay type: functional
Method in brief: (§5)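 Adherent nonphagocytic cells were infected at 5 × 10^7 to 1 × 10^8 bacteria/ml with 2 h phagocytosis. Cells used: Calu-3 bronchial epithelium grown in uncoated flasks, neonatal foreskin keratinocytes on collagen-coated wells, primary human osteoblasts, and primary rat embryo fibroblasts. Antibiotic was then given over a concentration range for 24 h. Cs came from a sigmoidal fit of CFU change.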

Staphylococcus aureus [16] = assay: Antimicrobial activity against linezolid-susceptible Staphylococcus aureus SA238 infected in THP1 cells assessed as log reduction in bacterial count after 24 hrs; assay type: functional, THP-1; method in brief: as §3
Staphylococcus aureus [17] = assay: Bacteriostatic activity against linezolid-resistant Staphylococcus aureus SA238L infected in human osteoblasts cells after 24 hrs; assay type: functional; method in brief: as §5
Staphylococcus aureus [18] = assay: Antimicrobial activity against linezolid-susceptible Staphylococcus aureus SA238 infected in THP1 cells after 24 hrs; assay type: functional, organism-based; conditions: SA238, THP-1, 24 h; method in brief: as §3
[19] = system: Staphylococcus epidermidis; assay: Antimicrobial activity against Staphylococcus epidermidis SA362 after 24 hrs; assay type: functional; conditions: SA362, 24 h
Staphylococcus aureus [20] = assay: Antimicrobial activity against linezolid-susceptible Staphylococcus aureus NRS384 infected in THP1 cells assessed as log reduction in bacterial count after 24 hrs; assay type: functional, THP-1; method in brief: as §3
Staphylococcus aureus [21] = assay: Bacteriostatic activity against Staphylococcus aureus infected in THP1 cells after 24 hrs; assay type: functional, THP-1; method in brief: as §3
Staphylococcus aureus [22] = assay: Bacteriostatic activity against linezolid-susceptible Staphylococcus aureus SA040 infected in THP1 cells after 24 hrs; assay type: functional, THP-1
Method in brief: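 Human THP-1 myelomonocytic (macrophage-like) cells infected with S. aureus, then exposed 24 h to a range of antibiotic concentrations. CFU change was measured against the initial inoculum. A sigmoidal dose-response curve was fitted to give Emin, Emax and EC50, and the apparent static concentration (Cs) was taken from the fit.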

Staphylococcus aureus [23] = assay: Bacteriostatic activity against linezolid-susceptible Staphylococcus aureus SA238 infected in HUVEC cells after 24 hrs; assay type: functional; method in brief: as §4
Staphylococcus aureus [24] = assay: Antimicrobial activity against linezolid-resistant Staphylococcus aureus SA238L infected in THP1 cells after 24 hrs; assay type: functional, organism-based; conditions: THP-1, 24 h; method in brief: as §3
Staphylococcus aureus [25] = assay: Antimicrobial activity against Staphylococcus aureus ATCC 25923 infected in THP-1 cells assessed as log reduction in bacterial count at 1 mg/L after 5 hrs; assay type: functional
Method in brief: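 Time-course test with S. aureus ATCC 25923, either in Mueller-Hinton broth or after phagocytosis by THP-1 cells. Samples were taken over a 5 h incubation with drug at 1 mg/liter. Read-out was the change in CFU relative to the initial inoculum, reported as means.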

Staphylococcus aureus [26] = assay: Antimicrobial activity against linezolid-susceptible Staphylococcus aureus ATCC 25923 infected in THP1 cells after 24 hrs; assay type: functional, organism-based; conditions: ATCC 25923, THP-1, 24 h; method in brief: as §3
Staphylococcus aureus [27] = assay: Antimicrobial activity against linezolid-susceptible Staphylococcus aureus SA238 after 24 hrs; assay type: functional, organism-based; conditions: SA238, 24 h
[28] = Ratio of drug level for cellular to extracellular region of Staphylococcus aureus infected rat fibroblast at 4 mg/liter after 24 hrs; assay type: ADME, cell-based; method in brief: as §1
THP-1 [29] = assay: Ratio of drug level for cellular to extracellular region of Staphylococcus aureus infected human THP-1 cells at 4 mg/liter after 24 hrs; assay type: ADME, cell-based; conditions: thp-1, 24 h; method in brief: as §1
THP-1 [30] = assay: Ratio of drug level for cellular to extracellular region of Staphylococcus aureus infected human THP-1 cells at 4 mg/liter after 2 hrs; assay type: ADME, cell-based; conditions: thp-1, 2 h; method in brief: as §1
HUVEC [31] = assay: Ratio of drug level for cellular to extracellular region of Staphylococcus aureus infected HUVEC cells at 4 mg/liter after 2 hrs; assay type: ADME, cell-based; conditions: human; method in brief: as §1
Staphylococcus aureus [32] = assay: Antimicrobial activity against linezolid-resistant Staphylococcus aureus SA238L infected in Calu-3 cells assessed as log reduction in bacterial count after 24 hrs; assay type: functional; method in brief: as §2
Staphylococcus aureus [33] = assay: Antimicrobial activity against linezolid-susceptible Staphylococcus aureus ATCC 33591 infected in THP1 cells assessed as log reduction in bacterial count after 24 hrs; assay type: functional, THP-1; method in brief: as §3

CC(=O)NC[C@H]1CN(c2ccc(-c3ccc(CNCc4cnn[nH]4)cc3)c(F)c2)C(=O)O1 [RADEZOLID]
MIC (Staphylococcus aureus [1]): 2 µg/mL (≈ 4.56 µM) | MIC (Staphylococcus aureus [2]): 0.25 µg/mL (≈ 0.57 µM) | Ratio (HUVEC [3]): 10.5 | MIC (Staphylococcus aureus [4]): 0.5 µg/mL (≈ 1.14 µM) | Activity (Staphylococcus aureus [5]): 0.52 mg/L | log10cfu (Staphylococcus aureus [6]): 0.6 | log10cfu (Staphylococcus aureus [7]): -1 | MIC (Staphylococcus aureus [8]): 0.5 µg/mL (≈ 1.14 µM) | Activity (Staphylococcus aureus [9]): 1.04 mg/L | EC50 [10]: 1.51 µg/mL (≈ 3.44 µM) | Activity (Staphylococcus aureus [11]): 0.6 mg/L | EC50 (Staphylococcus aureus [12]): 0.14 µg/mL (≈ 0.319 µM) | MIC (Staphylococcus aureus [13]): 2 µg/mL (≈ 4.56 µM) | log10cfu (Staphylococcus aureus [14]): 0.6 | Activity (Staphylococcus aureus [15]): 0.6 mg/L | log10cfu (Staphylococcus aureus [16]): -0.79 | Activity (Staphylococcus aureus [17]): 0.6 mg/L | EC50 (Staphylococcus aureus [18]): 0.16 µg/mL (≈ 0.365 µM) | MIC [19]: 0.25 µg/mL (≈ 0.57 µM) | log10cfu (Staphylococcus aureus [20]): -0.61 | Activity (Staphylococcus aureus [21]): 0.91 mg/L | Activity (Staphylococcus aureus [22]): 0.21 mg/L | Activity (Staphylococcus aureus [23]): 0.6 mg/L | EC50 (Staphylococcus aureus [24]): 0.29 µg/mL (≈ 0.661 µM) | log10cfu (Staphylococcus aureus [25]): 0.5 | EC50 (Staphylococcus aureus [26]): 0.24 µg/mL (≈ 0.547 µM) | EC50 (Staphylococcus aureus [27]): 0.16 µg/mL (≈ 0.365 µM) | Ratio [28]: 10.9 | Ratio (THP-1 [29]): 9.8 | Ratio (THP-1 [30]): 9.3 | Ratio (HUVEC [31]): 9.5 | log10cfu (Staphylococcus aureus [32]): 0.6 | log10cfu (Staphylococcus aureus [33]): -0.56
